Some results are limits rather than exact numbers.

The target of assay [1] is Human immunodeficiency virus type 1 reverse transcriptase (Human immunodeficiency virus 1, UniProt Q72547, Y181C). The experiment in a line: Inhibition of HIV HXB2 recombinant reverse transcriptase Y181C mutant by scintillation proximity assay. On the technique in general: In a scintillation proximity assay essentially only radioactivity close to the scintillant gives light.

For assay [2], the target named is Human immunodeficiency virus type 1 reverse transcriptase (Human immunodeficiency virus 1, UniProt Q72547, K103N). The assay can be described thus: Inhibition of HIV NL43 recombinant reverse transcriptase K103N mutant by scintillation proximity assay.
Assay [3] has as its system Human immunodeficiency virus. The experiment in a line: Antiviral activity against HIV 3B in MT4 cells assessed as inhibition of replication after 3 days in presence of 10% fetal bovine serum. Format: functional. The settings on record: Human immunodeficiency virus 1, 3B, MT4, 72 h; read-out: CIC95. The essentials: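 MT4 cells infected overnight with wild-type H9IIIB virus (moi 0.01) without compound, washed, then cultured 3 days across a compound concentration range in 10% FBS. Replication read as p24 in culture supernatants. CIC95 = lowest concentration inhibiting replication by ≥95%.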

The nature of assay [4]: Inhibition of HIV NL43 recombinant reverse transcriptase by scintillation proximity assay. Details: species or system Human immunodeficiency virus. The essentials: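 Purified recombinant wild-type RT (NL_43) polymerase activity measured as 3H-dNTP incorporation, using a 500 nt heteropolymeric RNA template with biotinylated DNA primer. Read by scintillation proximity assay.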

For `O=C(NCc1c(F)cccc1Cl)c1[nH]c2ccc(Br)cc2c1S(=O)(=O)N1CCCC1`, the IC50 (as a rule, the concentration at which inhibition is half-maximal) was 16 nM in assay [1], 20 nM in assay [2] and 3.8 nM in assay [4]. The IC95 in assay [3] is 25 nM.

Regarding `O=C(NCc1ccccc1O)c1[nH]c2ccc(Br)cc2c1S(=O)(=O)N1CCCC1`, the concentration for half-maximal inhibition (IC50) in assay [1] was determined as 9.4 nM; in assay [2], 31 nM; in assay [4] it was 2.4 nM. Also, the IC95 in assay [3] turned out to be 23 nM.

Turning to `O=C(NCc1ccn[nH]1)c1[nH]c2ccc(Br)cc2c1S(=O)(=O)N1CCCC1`, the IC50 in assay [1] turned out to be 829 nM; in assay [2] it was 260 nM; in assay [4], 2.5 nM. In assay [3], the IC95 is under 7.8 nM.

`O=C(NCc1ccncc1)c1[nH]c2ccc(Br)cc2c1S(=O)(=O)N1CCCC1`: the results for the IC50 in assay [1], in assay [2] and in assay [4] were 6.3 nM, 170 nM and 14 nM, respectively. Moreover, the IC95 in assay [3] was under 7.8 nM.

Turning to `O=C(NCc1cncs1)c1[nH]c2ccc(Br)cc2c1S(=O)(=O)N1CCCC1`, the IC50 was found to be 6 nM in assay [1], 93 nM in assay [2] and 6.2 nM in assay [4]. Moreover, in assay [3], the IC95 was determined as 16 nM.

Turning to `Cc1cnc(-c2[nH]c3ccc(Br)cc3c2S(=O)(=O)N2CCCC2)[nH]1`, the IC50 in assay [1] was determined as 25 nM; in assay [2], 42 nM; in assay [4] it was 3.1 nM. In assay [3], the IC95 is under 7.8 nM.

As to `CCC(O)c1cnc(-c2[nH]c3ccc(Br)cc3c2S(=O)(=O)N2CCCC2)[nH]1` (centres undefined), the concentration for half-maximal inhibition (IC50) in assay [1] stood at 2600 nM; in assay [2], 62 nM; in assay [4], 8.8 nM. In addition, the IC95 in assay [3] turned out to be 50 nM.

As for `N#Cc1ccc2[nH]c(C(N)=O)c(S(=O)(=O)N3CCCC3)c2c1`, the figures for the IC50 in assay [1], in assay [2] and in assay [4] were over 10000 nM, 2300 nM and 9.1 nM, respectively. Besides, the IC95 in assay [3] came out at 16 nM.

`NC(=O)c1[nH]c2ccc(-c3cccnc3)cc2c1S(=O)(=O)N1CCCC1`: the IC95 in assay [3] worked out at 310 nM. Also, the IC50 in assay [4] is 2200 nM.

Take `CCC(OC)c1cnc(-c2[nH]c3ccc(Br)cc3c2S(=O)(=O)N2CCCC2)[nH]1` (centres undefined): the results for the IC50 in assay [1], in assay [2] and in assay [4] were 240 nM, 110 nM and 16 nM, respectively. The IC95 in assay [3] was 100 nM.

Regarding `O=S(=O)(c1c(-c2ncc(-c3ccccc3)[nH]2)[nH]c2ccc(Br)cc12)N1CCCC1`, the IC50 in assay [1] was over 9100 nM; in assay [2], 150 nM; in assay [4] it was 11 nM. For the same molecule, the IC95 in assay [3] was 67 nM.

Turning to `O=S(=O)(c1c(-c2nc3ccccc3[nH]2)[nH]c2ccc(Br)cc12)N1CCCC1`, the 50% inhibitory concentration (IC50) in assay [1] was 38 nM; in assay [2], 280 nM; in assay [4], 6.9 nM. The IC95 in assay [3] turned out to be 78 nM.

For `COc1ccc2nc(-c3[nH]c4ccc(Br)cc4c3S(=O)(=O)N3CCCC3)[nH]c2c1`, the figures for the IC50 in assay [1], in assay [2] and in assay [4] were 5100 nM, 150 nM and 45 nM, respectively. Moreover, the IC95 in assay [3] worked out at 400 nM.

As for `O=S(=O)(c1c(-c2nc3ccc(F)cc3[nH]2)[nH]c2ccc(Br)cc12)N1CCCC1`, the figures for the IC50 in assay [1], in assay [2] and in assay [4] were 5300 nM, 220 nM and 15 nM, respectively. Also, the IC95 in assay [3] stood at 280 nM.

With `Cc1cnc(-c2[nH]c3ccc(Cl)cc3c2S(=O)(=O)c2ccccc2)[nH]1`, the IC95 in assay [3] was determined as 12 nM. Besides, in assay [4], the IC50 amounted to 5 nM.

Turning to `NC(=O)c1[nH]c2ccc(Br)cc2c1S(=O)(=O)NC1CCCCC1`, the IC95 in assay [3] turned out to be 125 nM. Also, in assay [4], the IC50 was found to be 14 nM.

As to `NC(=O)c1[nH]c2ccc(Br)cc2c1S(=O)(=O)N1CCCC1`, the IC50 in assay [1] was 120 nM; in assay [2], 10000 nM. For the same molecule, in assay [3], the IC95 is under 7.8 nM.

Take `NC(=O)c1[nH]c2ccc(Br)cc2c1S(=O)(=O)N1CCCCC1`: the IC95 in assay [3] worked out at 16 nM. Moreover, in assay [4], the IC50 came out at 5.7 nM.

Consider `NC(=O)c1[nH]c2ccc(C3CC3)cc2c1S(=O)(=O)N1CCCC1`, for which, in assay [3], the IC95 was determined as 160 nM. Also, the IC50 in assay [4] was determined as 940 nM.

Take `NC(=O)c1[nH]c2ccc(Br)cc2c1S(=O)(=O)N1CCC(F)(F)CC1`: in assay [3], the IC95 was determined as 410 nM. Besides, the IC50 in assay [4] turned out to be 4.5 nM.

In the case of `CCCNS(=O)(=O)c1c(C(N)=O)[nH]c2ccc(Br)cc12`, the IC95 in assay [3] amounted to 160 nM. Besides, the IC50 in assay [4] amounted to 19 nM.

Consider `NC(=O)c1[nH]c2ccc(Br)cc2c1S(=O)(=O)NC1CCCC1`, for which the IC95 in assay [3] turned out to be 125 nM. The IC50 in assay [4] stood at 18 nM.

In the case of `O=C(NCCO)c1[nH]c2ccc(Br)cc2c1S(=O)(=O)N1CCCC1`, the concentration for half-maximal inhibition (IC50) in assay [1] came to 6.9 nM; in assay [2] it was 2800 nM; in assay [4], 15 nM. In addition, the IC95 in assay [3] came to 625 nM.

Regarding `O=S(=O)(c1c(-c2nc3cccnc3[nH]2)[nH]c2ccc(Br)cc12)N1CCCC1`, the results for the IC50 in assay [1], in assay [2] and in assay [4] were 5000 nM, 370 nM and 40 nM, respectively. Further, in assay [3], the IC95 came to 82 nM.

Regarding `NC(=O)c1[nH]c2ccc(Br)cc2c1S(=O)(=O)NC1CCC1`, the IC95 in assay [3] came out at 125 nM. In addition, in assay [4], the half-inhibitory concentration (IC50) is 0.5 nM.

For the molecule `O=S(=O)(c1c(-c2nc3cccc(O)c3[nH]2)[nH]c2ccc(Br)cc12)N1CCCC1`, the IC50 was found to be 810 nM in assay [1], 48 nM in assay [2] and 10 nM in assay [4]. In assay [3], the IC95 came out at 82 nM.

As to `NC(=O)c1[nH]c2ccc(C#CC3CC3)cc2c1S(=O)(=O)N1CCCC1`, the IC95 in assay [3] is 630 nM. Besides, the IC50 in assay [4] stood at 430 nM.

Turning to `NC(=O)c1[nH]c2ccc(Cc3ccc(Cl)cn3)cc2c1S(=O)(=O)N1CCCC1`, the IC50 in assay [1] is over 10000 nM; in assay [2], 8200 nM; in assay [4], 59 nM.

In the case of `NC(=O)c1[nH]c2ccc(Br)cc2c1S(=O)(=O)NC1CCC(F)(F)C1` (centres undefined), in assay [3], the IC95 was found to be 140 nM. Also, the IC50 in assay [4] is 0.2 nM.

As to `NC(=O)c1[nH]c2ccc(Cl)cc2c1S(=O)(=O)N1CCCC1`, the values for the IC50 in assay [1], in assay [2] and in assay [4] were 48 nM, 1960 nM and 3.9 nM, respectively. The IC95 in assay [3] is under 7.8 nM.

`O=C(NCc1nccs1)c1[nH]c2ccc(Br)cc2c1S(=O)(=O)N1CCCC1`: the IC50 in assay [1] worked out at 200 nM; in assay [2], 280 nM; in assay [4] it was 2.8 nM. Moreover, in assay [3], the IC95 was under 7.8 nM.

Regarding `O=C(NCc1ccnc2ccccc12)c1[nH]c2ccc(Br)cc2c1S(=O)(=O)N1CCCC1`, the IC50 in assay [1] came out at 63 nM; in assay [2], 25 nM; in assay [4], 3.1 nM. The IC95 in assay [3] worked out at 82 nM.

For `NC(=O)c1[nH]c2ccc(-c3ccccc3)cc2c1S(=O)(=O)N1CCCC1`, in assay [3], the IC95 came out at 1300 nM. In assay [4], the IC50 came to 550 nM.

With `NC(=O)c1[nH]c2ccc(Cl)cc2c1S(=O)(=O)c1ccccc1` [L-737126], the IC50 in assay [1] is 71 nM; in assay [2], 116 nM; in assay [4], 3 nM.

(Values after ChEMBL document CHEMBL1140821, “Novel indole-3-sulfonamides as potent HIV non-nucleoside reverse transcriptase inhibitors (NNRTIs)” (Bioorg Med Chem Lett, 2008).)
